Source: PubChem (several laboratories)
This is a sample that favours compounds with a hit; in the whole collection about 4.5% have one here.
RGS4 pot: potentiators or activators of RGS4; AID 463111; HEK293 M3R/inducible RGS4, carbachol calcium flux Fluo4; stronger effect = lower value; B-score at 10 µM; actives 0.92% (n = 310,000);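 active means B-score of the integrated calcium signal more than 4 SD below the library mean, with starting fluorescence not abnormally high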;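 further: negative B-score means reduced calcium response which marks RGS4 activation or potentiation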
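Material: Inducible-RGS4 HEK293 cells carrying M3 receptor; also added: carbachol at ECmax as muscarinic agonist stimulus; incubation: compound preincubation 20 min at room temperature before agonist; signal: Fluo4-AM (2 µM) calcium-flux fluorescence, kinetic read; measure: integrated calcium ratio converted to B score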
PHOSPHO1 block: blocks human PHOSPHO1 phosphatase activity | Q8TCT1 | recombinant PHOSPHO1, absorbance phosphatase assay | inhibition, % at 13.3 µM | actives 1.1% (n = 290,000) | AID 1565; in the data active means inhibition above about 60%
MrgX1 ag: human MrgX1 receptor agonism, primary screen. B-score at 10 µM. Q96LB2. AID 588627. actives 0.44% (n = 310,000). MrgX1-HEK293 cells, Fluo-4 calcium fluorescence, agonist mode; stronger effect = higher value;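 active means calcium response B-score plate-corrected fluorescence ratio at least 3 library SD, with starting fluorescence B-score inside 5 SD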
Target sequence (Q96LB2 whole entry, looked up): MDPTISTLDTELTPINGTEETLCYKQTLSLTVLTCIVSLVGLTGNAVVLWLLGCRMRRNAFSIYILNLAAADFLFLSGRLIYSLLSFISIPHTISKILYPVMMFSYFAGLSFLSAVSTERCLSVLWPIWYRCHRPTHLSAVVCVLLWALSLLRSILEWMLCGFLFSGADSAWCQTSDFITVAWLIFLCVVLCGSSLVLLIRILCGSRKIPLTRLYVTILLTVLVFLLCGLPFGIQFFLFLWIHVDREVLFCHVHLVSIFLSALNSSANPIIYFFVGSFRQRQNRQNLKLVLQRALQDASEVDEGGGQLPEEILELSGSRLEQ
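Test system: HEK293 cells stably expressing human MrgX1 receptor; Input: fifteen thousand cells per well; Dosing: compound delivered in addition one of three; Schedule: overnight seeding, then 1 h dark dye loading; Technique: Fluo-4 NW calcium fluorescence; Measure: B-scored fluorescence response ratio; Controls: positive and negative controls per plate.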
MrgX1 allo act: allosterically activates human MrgX1 receptor signaling; AID 588675; Q96LB2; actives 0.63% (n = 310,000); B-score at 10 µM; MrgX1-HEK293, Fluo-4 calcium flux, FDSS; stronger effect = higher value;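 active means plate-corrected calcium response at least 3 library SD above typical, normal starting fluorescence, not activating the receptor alone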;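 further: compound read alongside a low EC10 to EC30 dose of BAM8-22 agonist; peak minus trough fluorescence over baseline measured at the second addition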
RGS4 block: inhibitors of human RGS4. P49798. HEK293 M3R/RGS4 inducible, Fluo-4 calcium flux; stronger effect = higher value; triggered by carbachol at its EC20. B-score at 10 µM. actives 0.45% (n = 310,000);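 active means B-score, a plate-corrected calcium signal, over three deviations above library mean, with baseline fluorescence within five deviations of library mean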;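 further: RGS4 expression induced by doxycycline in cells with stable M3 receptor; B-score is computed from the integrated fluorescence ratio over baseline after carbachol; higher B-score means a larger calcium signal and so more RGS4 inhibition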
Target sequence (P49798 whole entry, looked up): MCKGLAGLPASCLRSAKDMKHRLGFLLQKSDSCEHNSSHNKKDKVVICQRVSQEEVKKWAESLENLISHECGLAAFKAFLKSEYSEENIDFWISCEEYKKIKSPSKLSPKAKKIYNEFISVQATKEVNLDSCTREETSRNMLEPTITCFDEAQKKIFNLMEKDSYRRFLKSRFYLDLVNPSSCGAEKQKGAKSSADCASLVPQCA
MrgX1 antag: antagonists of human MrgX1 receptor. AID 588676. MRGX1-HEK293 calcium flux, Fluo-4, BAM8-22 antagonism; stronger effect = lower value. B-score at 10 µM. actives 1.3% (n = 310,000);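 active means calcium-response B-score plate-corrected more than 3 library SD below zero, starting fluorescence within 5 deviations, no agonist response on first addition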;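 further: peak minus trough fluorescence over baseline after final BAM8-22 challenge near maximal dose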
MrgX1 ag confirm: reconfirmed activator of human MrgX1 receptor signaling; shares compounds with MrgX1 ag; MrgX1-HEK293, Fluo-4 calcium fluorescence, FDSS; activation, % at 10 µM; actives 78% (n = 600); AID 602412;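 active means calcium signal rise, corrected for plate position, at least 3 library SD high, with starting brightness within 5 such deviations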
MrgX1 allo conf: human MrgX1 positive allosteric modulation, re-confirmation | shares compounds with MrgX1 allo act | MrgX1-HEK293, Fluo-4 calcium fluorescence, FDSS | activation (ratio percentage), % at 10 µM | actives 13% (n = 1,200);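 active means ratio at least 3 SD above the weak peptide control, stable starting fluorescence, no direct agonism earlier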;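 further: compound followed by low BAM8-22 agonist challenge near EC20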
MrgX1 ant reconf: human MrgX1 receptor antagonism, re-confirmation screen; actives 19% (n = 2,300); MrgX1-HEK293, BAM8-22 calcium flux, Fluo-4; stronger effect = lower value; remaining BAM8-22 calcium response % of control (stronger effect = lower value), % at 10 µM; AID 602420; shares compounds with MrgX1 antag;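 active means remaining agonist calcium response no higher than 100% minus 3 SD of agonist-only control wells, with starting fluorescence near control levels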;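 further: agonist BAM8-22 given at a near maximal EC90 to ECmax level; peak minus minimum fluorescence divided by baseline after agonist addition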
HEK293 Ca flux: MrgX1 antagonist counter-screen hit in parental HEK293 cells. AID 624111. shares compounds with MrgX1 antag. fluorescence ratio F(max-min)/F0 at 10 µM. actives 2% (n = 4,000). Fluo-4 calcium fluorescence, FDSS;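 active means duplicate-averaged calcium fluorescence ratio at least three times the standard deviation of buffer wells, a nonspecific response in parental cells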
HEK293 Ca counter: MrgX1 allosteric activator counter-screen hit in parental HEK293 cells; shares compounds with MrgX1 antag; parental HEK293 calcium flux, Fluo-4 fluorescence ratio; stronger effect = higher value; fluorescence ratio F(max-min)/F0 at 10 µM; actives 0.4% (n = 4,000);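 active means calcium fluorescence ratio, averaged over duplicates, at least 3 SD of the buffer-well ratio, meaning a nonspecific response in receptor-free cells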;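 further: untransfected parental HEK293 lacking MrgX1 used as counterscreen for MrgX1 allosteric activators; fluorescence change taken during the second addition on a kinetic imager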
HEK293 Ca cntr2: activity in parental HEK293 cells lacking MrgX1 receptor. fluorescence ratio F(max-min)/F0 at 10 µM. shares compounds with MrgX1 antag. Fluo-4 calcium fluorescence (FDSS); stronger effect = higher value. actives 8.7% (n = 4,000). AID 624115;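 active means calcium fluorescence ratio at least three times the spread of buffer wells, meaning a non-specific response in parental cells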
* hit, by the source's call; i = inactive; / = no result given.

SMILES	RGS4 pot	PHOSPHO1 block	MrgX1 ag	MrgX1 allo act	RGS4 block	MrgX1 antag	HEK293 Ca flux	HEK293 Ca counter	HEK293 Ca cntr2	others
O=C1NC(=O)C(=Cc2ccc(-c3ccc(S(=O)(=O)N4CCOCC4)cc3)o2)C(=O)N1	i	25	i	i	i	i	/	/	/
C=CCN1C(=O)C2(C(C(=O)OCC)=C(N)Oc3ccccc32)c2c1c1ccccc1oc2=O (stereo unspecified)	i	16	i	24*	i	i	i	i	i	MrgX1 allo conf=33%*
NC1=Nc2ccccc2Oc2ccccc21	i	32	55*	i	i	i	i	i	i	MrgX1 ag confirm=226%*
Cc1cc(N2CCNCC2)nc2ccccc12	i	-12	i	i	i	i	/	/	/
CC(C)CN(CC(C)C)c1ccc(C=C2C(=O)NC(=S)NC2=O)cc1[N+](=O)[O-]	i	42	i	i	i	i	/	/	/
CCCC1=C(C(=O)OCC)C2(C(=O)Nc3ccccc32)C(C#N)=C(N)O1 (stereo unspecified)	i	6	i	i	i	-4.6*	i	i	i	MrgX1 ant reconf=i
CCOC(=O)C1=Nc2ccccc2/C1=C\c1c(O)n(C)c(=O)n(C)c1=O	i	33	i	i	i	i	/	/	/
CCOc1cc2c(cc1OCC)-n1cccc1C(c1ccc(OC(F)F)cc1)NC2 (stereo unspecified)	i	20	i	i	i	-10*	i	i	i	MrgX1 ant reconf=42%*
CCOC(=O)C1=C(N)Oc2ccccc2C12C(=O)N(CC(=O)OC)C(CC(=O)OC)=C2C(=O)OC (stereo unspecified)	i	20	i	i	i	i	/	/	/
CCCCCn1c(=O)c(C(=O)NCc2ccc(Cl)cc2)c(O)c2ccccc21	i	8	i	8.8*	i	i	i	49*	i	MrgX1 allo conf=i
CN1CCN(c2ccc3c(c2)S(=O)(=O)c2ccccc2C3=O)CC1	i	/	28*	i	i	i	i	i	51*	MrgX1 ag confirm=i
O=C(N=Nc1c(O)[nH]c(=O)[nH]c1=O)C1COc2cc3ccccc3cc2O1 (stereo unspecified)	i	36	i	i	i	i	/	/	/
C#CC[N+]1(C)[C@@H]2CC[C@H]1CC(OC(=O)C(CO)c1ccccc1)C2 (stereo partly specified)	i	/	i	i	i	i	/	/	/
COc1cccc(C2(C#N)CCN(C)CC2)c1	i	-30	i	6.5*	i	i	i	i	i	MrgX1 allo conf=i
COc1cc(/C=C2\C(=O)NC(=O)N(c3ccccc3)C2=O)c([N+](=O)[O-])cc1OC	/	46	/	/	/	/	/	/	/
Cc1ccc(-c2cc(-c3ccc(C)cc3)[n+](-c3ccc(C(=O)O)cc3)c(-c3ccc(C)cc3)c2)cc1	i	/	i	i	i	i	/	/	/
CCOC(=O)C1=C(N)Oc2c(c(=O)oc3ccccc23)C12C(=O)N(C)c1ccccc12 (stereo unspecified)	i	12	i	8.5*	i	i	i	i	i	MrgX1 allo conf=16%*
